Laboratory results as given in ChEMBL document CHEMBL1145336, “1-aryl-3-(4-pyridine-2-ylpiperazin-1-yl)propan-1-one oximes as potent dopamine D4 receptor agonists for the treatment of erectile dysfunction” (J Med Chem, 2006).
pEC50, pIC50, pKi: −log10 of the molar value.

Tests used:
D(2) dopamine receptor [1] = molecular target: T1, D(2) dopamine receptor (Homo sapiens, UniProt P14416); assay: Antagonist activity at human recombinant D2 receptor expressed in HEK293 cells by FLIPR assay; assay type: functional, cell-based
T1 sequence (P14416 whole entry): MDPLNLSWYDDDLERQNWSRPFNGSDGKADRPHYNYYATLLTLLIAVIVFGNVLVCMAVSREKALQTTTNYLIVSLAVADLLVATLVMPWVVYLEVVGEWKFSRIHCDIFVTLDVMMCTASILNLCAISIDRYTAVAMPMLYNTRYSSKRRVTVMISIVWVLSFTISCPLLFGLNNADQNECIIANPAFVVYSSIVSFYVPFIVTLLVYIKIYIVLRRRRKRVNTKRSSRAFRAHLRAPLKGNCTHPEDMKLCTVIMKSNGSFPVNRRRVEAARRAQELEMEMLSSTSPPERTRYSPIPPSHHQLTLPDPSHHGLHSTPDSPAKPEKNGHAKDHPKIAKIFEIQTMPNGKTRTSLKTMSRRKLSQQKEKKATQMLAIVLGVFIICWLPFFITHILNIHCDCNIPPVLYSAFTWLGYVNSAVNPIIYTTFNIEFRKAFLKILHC

D(4) dopamine receptor [2] = molecular target: T2, D(4) dopamine receptor (Homo sapiens, UniProt P21917); assay: Displacement of [3H]A-369508 from human recombinant D4.4 receptor expressed in HEK293 cell membrane; assay type: cell membranes
T2 sequence (P21917 whole entry): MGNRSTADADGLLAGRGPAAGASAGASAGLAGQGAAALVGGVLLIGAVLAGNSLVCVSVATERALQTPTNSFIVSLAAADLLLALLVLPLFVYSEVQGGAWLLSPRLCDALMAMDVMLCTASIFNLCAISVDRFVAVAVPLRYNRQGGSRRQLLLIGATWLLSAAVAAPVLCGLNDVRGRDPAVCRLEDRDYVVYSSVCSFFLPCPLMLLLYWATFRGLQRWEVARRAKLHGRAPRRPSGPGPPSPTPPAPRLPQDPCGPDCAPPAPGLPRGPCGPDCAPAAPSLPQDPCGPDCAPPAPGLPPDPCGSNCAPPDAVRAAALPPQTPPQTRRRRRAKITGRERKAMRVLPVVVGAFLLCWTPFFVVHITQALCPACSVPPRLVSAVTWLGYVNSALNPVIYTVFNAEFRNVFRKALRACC
Method in brief: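 Competition binding against the D4-selective agonist radioligand [3H]-A-369508, using membranes from HEK-293 cells engineered to express human D4.4. Mean values (SEM, n ≥ 4).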

D(4) dopamine receptor [3] = molecular target: T2, D(4) dopamine receptor; assay: Activity at human recombinant D4.4 receptor expressed in HEK293 cells by FLIPR assay; assay type: functional, cell-based
D(2) dopamine receptor [4] = molecular target: T1, D(2) dopamine receptor; assay: Displacement of [125I]PIPAT from human recombinant D2L receptor expressed in HEK293 cells
D(2) dopamine receptor [5] = molecular target: T1, D(2) dopamine receptor; assay: Agonist activity at human recombinant D2 receptor expressed in HEK293 cells by FLIPR assay; assay type: functional, cell-based
Method in brief: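 Calcium flux (FLIPR) in HEK-293 cells coexpressing recombinant human D2L with chimeric Gqo5. Efficacy is the maximal response relative to 10 µM dopamine (100%). EC50 is the concentration giving half-maximal stimulation. Values are means (SEM, n ≥ 3).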

Structure (SMILES)	pIC50 (D(2) dopamine receptor [1])	pKi (D(4) dopamine receptor [2])	pEC50 (D(4) dopamine receptor [3])	pKi (D(2) dopamine receptor [4])	pEC50 (D(2) dopamine receptor [5])
CO/N=C(\CCN1CCN(c2ccccn2)CC1)c1cccc(F)c1	< 5.00	7.86	7.35	7.00	< 5.00
CO/N=C(/c1ccc(Cl)cc1)C(O)CN1CCN(c2ccccn2)CC1 (centres undefined)	< 5.00	6.82	7.65	6.43	< 5.00
CCO/N=C(\CCN1CCN(c2nccs2)CC1)c1ccccc1	< 5.00	6.77	7.09	6.59	< 5.00
CO/N=C(/CCN1CCN(c2ccccn2)CC1)c1cc(F)cc(F)c1	< 5.00	8.20	7.33	6.65	< 5.00
CO/N=C(\CCN1CCN(c2ccccn2)CC1)c1cccc(Cl)c1	< 5.00	7.87	7.05	7.01	< 5.00
CO/N=C(/CCN1CCN(c2ccccn2)CC1)c1ccc(Cl)c(C)c1	< 5.00	7.94	7.01	7.22	< 5.00
CO/N=C(/c1ccc(Cl)cc1)C(C)CN1CCN(c2ccccn2)CC1 (centres undefined)	< 5.00	6.46	6.34	6.84	< 5.00
CO/N=C(/CCN1CCN(c2ccccn2)CC1)c1cccc(C)c1	< 5.00	7.49	7.21	7.17	< 5.00
COC(CN1CCN(c2ccccn2)CC1)/C(=N\O)c1cccc(C)c1 (centres undefined)	< 5.00	–	7.46	–	< 5.00
CO/N=C(/c1ccc(Cl)cc1)C(COC(C)C)CN1CCN(c2ccccn2)CC1 (centres undefined)	< 5.00	–	5.49	–	< 5.00
CO/N=C(/CCN1CCN(c2ccccn2)CC1)c1ccc(F)cc1	< 5.00	7.27	7.87	6.66	< 5.00
O/N=C(\CCN1CCN(c2ccccn2)CC1)c1ccc(F)cc1F	< 5.00	–	8.05	–	< 5.00
CCO/N=C(\CCN1CCN(c2cccc(OC)c2)CC1)c1ccccc1	< 5.00	–	5.57	–	< 5.00
Cc1cccc(/C(=N\O)C(O)CN2CCN(c3ccccn3)CC2)c1 (centres undefined)	< 5.00	–	7.35	–	< 5.00
CO/N=C(/CCN1CCN(c2ccccn2)CC1)c1ccc(C)c(C)c1	< 5.00	–	7.04	–	< 5.00
CO/N=C(/CCN1CCN(c2ccccn2)CC1)c1cccnc1	< 5.00	6.89	7.48	5.74	< 5.00
CO/N=C(\CCN1CCN(c2ccccn2)CC1)c1ccccc1Cl	< 5.00	–	7.37	–	< 5.00
O/N=C(\CCN1CCN(c2ccccn2)CC1)c1ccc(F)cc1	< 5.00	–	7.51	–	< 5.00
COC(CN1CCN(c2ccccn2)CC1)/C(=N/O)c1cccc(C)c1 (centres undefined)	< 5.00	–	5.27	–	< 5.00
O/N=C(\CCN1CCN(c2ccccn2)CC1)c1cccc(F)c1	< 5.00	–	7.77	–	< 5.00

Structure (SMILES)	pIC50 (D(2) dopamine receptor [1])	pKi (D(4) dopamine receptor [2])	pEC50 (D(4) dopamine receptor [3])	pKi (D(2) dopamine receptor [4])	pEC50 (D(2) dopamine receptor [5])
CO/N=C(/CCN1CCN(c2ccccn2)CC1)c1ccccc1Cl	< 5.00	–	7.24	–	< 5.00
Cc1ccccc1/C(CCN1CCN(c2ccccn2)CC1)=N/O	< 5.00	–	8.38	–	< 5.00
CO/N=C(/c1ccc(Cl)cc1)C(CNOC)CN1CCN(c2ccccn2)CC1 (centres undefined)	< 5.00	6.92	6.69	6.79	< 5.00
CO/N=C(/CCN1CCN(c2ccccn2)CC1)c1cccc(F)c1	< 5.00	8.19	7.22	7.33	< 5.00
CCCO/N=C(\CCN1CCN(c2ccccn2)CC1)c1ccccc1	< 5.00	–	6.49	–	< 5.00
Cc1ccc(O)c(/C(CCN2CCN(c3ccccn3)CC2)=N/O)c1	< 5.00	–	7.72	–	< 5.00
CO/N=C(/CCN1CCN(c2ccccc2OC(C)C)CC1)c1ccc(F)cc1	< 5.00	–	6.22	–	< 5.00
CO/N=C(/CCN1CCN(c2ccccn2)CC1)c1ccccc1	< 5.00	–	7.62	–	< 5.00
CO/N=C(\CCN1CCN(c2ccccn2)CC1C)c1ccc(Cl)cc1 (centres undefined)	< 5.00	7.17	6.48	7.12	< 5.00
O/N=C(/CCN1CCN(c2ncccn2)CC1)c1ccccc1	< 5.00	–	7.16	–	< 5.00
CO/N=C(\CCN1CCN(c2ccccn2)CC1)c1cccc(C#N)c1	< 5.00	–	7.20	–	< 5.00
CO/N=C(/CN1CCN(c2ccccn2)CC1)c1ccc(F)cc1	< 5.00	–	5.37	–	< 5.00
Cc1ccccc1/C(CCN1CCN(c2ccccn2)CC1)=N\O	< 5.00	–	7.69	–	< 5.00
CCO/N=C(/CCN1CCN(c2ccccn2)CC1)c1ccccc1	< 5.00	–	7.35	–	< 5.00
CCO/N=C(\CCN1CCN(c2ccccc2C#N)CC1)c1ccccc1	< 5.00	–	7.31	–	< 5.00
CO/N=C(/CCN1CCN(c2ccccn2)CC1)c1ccc(Cl)cc1Cl	< 5.00	–	6.53	–	< 5.00
CCO/N=C(\CCN1CCN(c2ccc(OC)cc2)CC1)c1ccccc1	< 5.00	–	< 5.00	–	< 5.00
CO/N=C(/CCN1CCN(c2ccccn2)CC1)c1ccccc1C	< 5.00	–	7.40	–	< 5.00
O/N=C(\CCN1CCN(c2ccccn2)CC1)c1cc(F)cc(F)c1	< 5.00	–	7.71	–	< 5.00
CCO/N=C(\CCN1CCN(c2ccccc2OC)CC1)c1ccccc1	< 5.00	–	6.47	–	< 5.00

Structure (SMILES)	pIC50 (D(2) dopamine receptor [1])	pKi (D(4) dopamine receptor [2])	pEC50 (D(4) dopamine receptor [3])	pKi (D(2) dopamine receptor [4])	pEC50 (D(2) dopamine receptor [5])
N#Cc1cccc(/C(CCN2CCN(c3ccccn3)CC2)=N/O)c1	< 5.00	–	7.88	–	< 5.00
CO/N=C(\CCN1CCN(c2ccccn2)CC1)c1ccc(Cl)cc1Cl	< 5.00	–	6.60	–	< 5.00
CO/N=C(\CCN1CCC(c2ccccn2)CC1)c1ccc(Cl)cc1	< 5.00	6.87	6.71	7.60	< 5.00
CO/N=C(\CCN1CCN(c2ccccn2)CC1)c1ccccc1C	< 5.00	7.94	7.13	6.95	< 5.00
O/N=C(\CCN1CCN(c2ccccn2)CC1)c1cccc(Cl)c1	< 5.00	–	7.92	–	< 5.00
CO/N=C(\CCN1CCN(c2ccccn2)CC1)c1cccc(C)c1	< 5.00	8.10	7.56	7.16	< 5.00
CO/N=C(/CCN1CCN(c2ccccn2)CC1C)c1ccc(Cl)cc1 (centres undefined)	< 5.00	–	7.00	–	< 5.00
CO/N=C(/CCN1CCC(c2ccccn2)CC1)c1ccc(Cl)cc1	< 5.00	7.05	< 5.00	7.71	< 5.00
CO/N=C(\CCN1CCCC(c2ccccn2)C1)c1ccc(Cl)cc1 (centres undefined)	< 5.00	–	6.22	–	< 5.00
CO/N=C(/c1cccnc1)C(O)CN1CCN(c2ccccn2)CC1 (centres undefined)	< 5.00	–	6.91	–	< 5.00
CO/N=C(\CCN1CCN(c2ccccn2)CC1)c1ccc(Cl)c(C)c1	< 5.00	–	6.87	–	< 5.00
CO/N=C(\CCN1CCN(c2ccccn2)CC1)c1cc(C)cc(C)c1	< 5.00	–	6.76	–	< 5.00
Cc1ccc(OCc2ccccc2)c(/C(CCN2CCN(c3ccccn3)CC2)=N/O)c1	< 5.00	–	< 5.00	–	< 5.00
O/N=C(/CCN1CCN(c2ccccn2)CC1)c1ccccc1	< 5.00	–	7.66	–	< 5.00
CCCCO/N=C(\CCN1CCN(c2ccccn2)CC1)c1ccccc1	< 5.00	–	6.42	–	< 5.00
N#Cc1cccnc1N1CCN(CC/C(=N/O)c2ccccc2)CC1	< 5.00	–	7.70	–	< 5.00
O/N=C(\CCN1CCN(c2nccs2)CC1)c1ccccc1	< 5.00	–	7.31	–	< 5.00
CO/N=C(/c1ccc(Cl)cc1)C(CN1CCN(c2ccccn2)CC1)OC (centres undefined)	< 5.00	–	6.55	–	< 5.00
CO/N=C(\CCN1CCN(c2ccccn2)CC1)c1ccc(Br)cc1	< 5.00	–	6.74	–	< 5.00
O/N=C(\CCN1CCN(c2ccccn2)CC1)c1ccccc1Cl	< 5.00	–	7.62	–	< 5.00
